We go through one compound from ChEMBL document CHEMBL3867488 (ACS Med Chem Lett, 2016).

Data set [1] addresses T1, Oxysterols receptor LXR-beta (Homo sapiens, UniProt P55055).
T1 sequence (P55055 whole entry): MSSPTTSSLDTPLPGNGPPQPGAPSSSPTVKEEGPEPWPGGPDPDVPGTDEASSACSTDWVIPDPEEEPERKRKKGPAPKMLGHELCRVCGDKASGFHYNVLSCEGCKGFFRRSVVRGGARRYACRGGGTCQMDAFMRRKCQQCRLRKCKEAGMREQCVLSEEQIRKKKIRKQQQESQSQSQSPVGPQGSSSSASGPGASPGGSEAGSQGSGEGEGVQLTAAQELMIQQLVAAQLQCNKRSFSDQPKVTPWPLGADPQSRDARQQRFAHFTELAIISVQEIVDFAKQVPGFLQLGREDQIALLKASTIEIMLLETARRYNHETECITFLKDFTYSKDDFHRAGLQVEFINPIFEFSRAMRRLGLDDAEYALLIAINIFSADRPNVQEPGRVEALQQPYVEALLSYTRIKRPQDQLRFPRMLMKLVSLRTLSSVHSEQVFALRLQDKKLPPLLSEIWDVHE
The data set can be described thus: Agonist activity at human LXR-beta expressed in African green monkey CV1 cells measured after 18 to 20 hrs by luciferase reporter gene assay. It counts as cell-based, CV-1. (In general: In a reporter assay the amount or activity of a reporter protein is the signal.)

The subject of another data set is Cynomolgus monkey. The data set can be described thus: In vivo agonist activity at LXR-beta in cynomolgus monkey assessed as ABCG1 gene induction by measuring total RNA level at 0.3 mg/ kg, po qd administered via gavage for 14 days measured 5 to 6 hrs post-dose. Type of data set: functional, Macaca fascicularis. The essentials:
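Cynomolgus monkeys dosed daily for 14 days. ABCG1 mRNA induction measured in blood cells on day 14 and expressed as fold change. Plasma drug concentration taken about 5 h post-dose. Plasma triglycerides also measured against baseline, with significance by ANOVA.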

The target of data set [2] is T2, Nuclear receptor subfamily 1 group I member 2 (Homo sapiens, UniProt O75469).
T2 sequence (O75469 whole entry): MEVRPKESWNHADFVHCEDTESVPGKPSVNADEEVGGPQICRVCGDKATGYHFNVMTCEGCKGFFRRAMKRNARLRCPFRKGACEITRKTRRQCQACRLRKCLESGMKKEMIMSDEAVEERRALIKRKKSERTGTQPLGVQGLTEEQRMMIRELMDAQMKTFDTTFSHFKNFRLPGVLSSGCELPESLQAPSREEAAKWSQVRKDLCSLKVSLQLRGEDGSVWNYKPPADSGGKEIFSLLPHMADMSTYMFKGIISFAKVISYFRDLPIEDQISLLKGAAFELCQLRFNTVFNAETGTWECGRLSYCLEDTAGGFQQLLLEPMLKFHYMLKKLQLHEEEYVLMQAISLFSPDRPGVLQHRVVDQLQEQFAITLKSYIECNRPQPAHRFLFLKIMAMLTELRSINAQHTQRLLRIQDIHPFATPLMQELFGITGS
The data set can be described thus: Agonist activity at human PXR expressed in human HepG2 cells assessed as induction of CYP3A4 measured after 24 hrs by AlamarBlue dye-based luciferase reporter gene assay relative to control. As to conditions: hepg2, 24 h. It counts as cell-based. A general note: Resazurin is reduced to fluorescent resorufin, in cell work by metabolically active cells.

Data set [3] in a line: Effect on plasma triglyceride level in cynomolgus monkey at 1 mg/kg, po qd administered via gavage for 14 days measured after 24 hrs of last-dose relative to base line. It counts as ADME, organism-based, Macaca fascicularis. As to conditions: in vivo. The essentials: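 Cynomolgus monkeys dosed daily for 14 days. On day 14, plasma drug concentration was taken 5 h post-dose. Plasma triglycerides were expressed as % elevation over baseline, with significance tested by ANOVA (p < 0.05).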

The target in data set [4] is T2, Nuclear receptor subfamily 1 group I member 2. The data set can be described thus: Agonist activity at human PXR expressed in human HepG2 cells assessed as induction of CYP3A4 measured after 24 hrs by AlamarBlue dye-based luciferase reporter gene assay. Type of data set: cell-based.
In data set [5] the target is T1, Oxysterols receptor LXR-beta. Briefly: Agonist activity at LXR-beta in human HeLa cells assessed as induction of ABCA1 by beta-galactosidase/luciferase reporter gene assay. It counts as cell-based. The essentials:
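HeLa cells carrying endogenous LXRα and LXRβ receptors, transfected with an ABCA1 LXREx3 reporter construct; agonist-driven reporter induction measured.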

The nature of data set [6]: Effect on plasma triglyceride level in cynomolgus monkey at 0.1 mg/kg, po qd administered via gavage for 14 days measured after 24 hrs of last-dose relative to base line. It counts as ADME, organism-based, Macaca fascicularis. To be noted: in vivo. The essentials: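 Cynomolgus monkeys dosed for 14 days, with groups at 0.1, 0.3 and 1 mg/kg. Plasma triglycerides expressed as percent change over baseline, with significance by ANOVA. Plasma drug exposure sampled 5 h post-dose. ABCG1 induction in blood cells monitored in the same animals.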

The species entered for the next data set is Macaca fascicularis. Briefly: Agonist activity at LXR-beta in cynomolgus monkey whole blood assessed as ABCA1 gene induction by measuring ABCA1 mRNA level after 4 hrs by SYBR-Green dye-based Q-PCR analysis relative to control. Type of data set: tissue-based.

For `CC(C)(O)c1cn(-c2ccc(-c3cc(F)c(CO)c(S(C)(=O)=O)c3)cc2F)c(C(C)(C)c2c(Cl)cccc2Cl)n1` [BMS-852927], the concentration for a half-maximal effect (EC50) (usually the concentration giving half of the maximal effect) in data set [1] was 24 nM; in data set [4], 1000 nM; in data set [5], 0.6 nM. The “fold change (FC)” value in the data set with Cynomolgus monkey was determined as 15. The Activity in data set [2] worked out at 108%; in data set [3], 10%; in data set [6] it was 20%. The Efficacy in the data set listed under Macaca fascicularis was 32%.
